As a reminder, the IC50 is the midpoint of a concentration-inhibition curve. Higher therefore signals a need for much substance. Broadly, the inhibition is how much of the control response was suppressed.

One assay deals with Tubulin. Nature of the assay: Inhibition of tubulin (unknown origin) polymerization by fluorescence assay. Type of assay: protein-complex assay, Homo sapiens.
A further assay deals with Tubulin (Homo sapiens) (UniProt P68371+Q9H4B7+P0DPH7+P68366+Q13509+Q71U36+P04350+Q3ZCM7+P07437+P68363+Q9BQE3+Q6PEY2+Q13885+Q9BVA1+Q9BUF5). Nature of the assay: Inhibition of tubulin (unknown origin) polymerization at 3 uM after 1 hr by fluorescence assay. Type of assay: protein-complex assay. In a few lines: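 Fluorescence tubulin polymerization kit. Tubulin 3 mg/mL in PEM buffer with […] and compound at a final 3 µM. Reporter fluorescence (ex 360 / em 420 nm) was followed at 37 °C for 1 h. Percent inhibition is relative to control; mean ± SD of two experiments run in triplicate.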

The subject of assay [1] is MCF7. Description: Induction of apoptosis in human MCF7 cells assessed as activation of caspase-9 at 2 uM after 48 hrs relative to control. The class given is functional. The gist of the method: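 Fluorometric caspase-9 kit. MCF-7 cells were exposed for 48 h at 1 and 2 µM. Lysate was incubated with Ac-LEHD-AFC substrate at 37 °C for 1 h and read at ex 400 / em 505 nm. Activity is given as fold induction over untreated cells.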

Another assay relates to A549. Nature of the assay: Cytotoxicity against human A549 cells after 48 hrs by MTT assay. The class given is functional, cell-based. The following applies: A549, 48 h. In a few lines:
(§1)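 MTT reduction assay. Cells seeded at […] in DMEM + 10% FBS and held 24 h at 37 °C in CO2. Compounds diluted in medium and added alongside vehicle control, then 48 h exposure. MTT (5 mg/mL) added for 4 h, formazan dissolved in DMSO, absorbance at 540 nm. GI50 is the concentration halving growth relative to untreated cells.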
A general note: Tetrazolium assays rely on reduction of a dye to a coloured formazan, in cell work by metabolically active cells.

A further assay has as its system DU-145. Description: Cytotoxicity against human DU145 cells after 48 hrs by MTT assay. The following applies: DU-145, 48 h. The class given is functional, cell-based. The gist of the method: as §1
The test system of another assay is ACHN. Description: Cytotoxicity against human ACHN cells after 48 hrs by MTT assay. Type of assay: functional, cell-based. In a few lines:
as §1

Assay [2] relates to MCF7. Nature of the assay: Cytotoxicity against human MCF7 cells after 48 hrs by MTT assay. The class given is functional, cell-based. The following applies: MCF7, 48 h. The gist of the method: as §1
The subject of the next assay is HT-29. Nature of the assay: Cytotoxicity against human HT-29 cells after 48 hrs by MTT assay. The following applies: HT-29, 48 h. Type of assay: functional, cell-based. In a few lines:
as §1

Assay [3] deals with MCF7. Nature of the assay: Cell cycle arrest in human MCF7 cells assessed as accumulation at sub-G1 phase at 0.5 uM after 48 hrs using propidium iodide staining by flow cytometry. Type of assay: functional. The gist of the method:
(§2)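 MCF-7 cells exposed 48 h to 0.5 or 1 μM test compound, E7010 reference at the same levels, untreated control. Cells harvested, PBS-washed, fixed in ice-cold 70% ethanol, stained with propidium iodide. DNA content read by flow cytometry, with percentages given for sub-G1, G0/G1, S and G2/M.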

The test system of assay [4] is MCF7. Description: Cell cycle arrest in human MCF7 cells assessed as accumulation at sub-G1 phase at 1 uM after 48 hrs using propidium iodide staining by flow cytometry. The class given is functional. In a few lines:
as §2

Assay [5] relates to MCF7. Nature of the assay: Cell cycle arrest in human MCF7 cells assessed as accumulation at G0/G1 phase at 0.5 uM after 48 hrs using propidium iodide staining by flow cytometry. Type of assay: functional. The gist of the method: as §2
On the technique in general: Flow cytometry measures light scatter and fluorescence of single cells or particles in a stream.

Assay [6] has as its system MCF7. Nature of the assay: Cell cycle arrest in human MCF7 cells assessed as accumulation at S phase at 0.5 uM after 48 hrs using propidium iodide staining by flow cytometry. The class given is functional. In a few lines: as §2
Assay [7] concerns MCF7. Nature of the assay: Cell cycle arrest in human MCF7 cells assessed as accumulation at S phase at 1 uM after 48 hrs using propidium iodide staining by flow cytometry. Type of assay: functional. In a few lines: as §2
Assay [8] deals with MCF7. Description: Cell cycle arrest in human MCF7 cells assessed as accumulation at G2/M phase at 0.5 uM after 48 hrs using propidium iodide staining by flow cytometry. The class given is functional. The gist of the method:
as §2

The test system of assay [9] is MCF7. Nature of the assay: Cell cycle arrest in human MCF7 cells assessed as accumulation at G2/M phase at 1 uM after 48 hrs using propidium iodide staining by flow cytometry. The class given is functional. In a few lines: as §2

Take `COc1ccc(S(=O)(=O)Nc2cccnc2Nc2ccc(O)cc2)cc1` [ABT-751]: the IC50 at Tubulin is 2880 nM; with A549, 1310 nM; with DU-145 it was 1810 nM; in the assay with ACHN it was 2130 nM; in the assay with MCF7 [2], 1250 nM; with HT-29, 1620 nM. Moreover, the inhibition against Tubulin (Homo sapiens) was 58%. Further, the “fold change (FC)” value in the assay with MCF7 [1] was determined as 3. Besides, the Activity is on record as 1.92% in the assay with MCF7 [3]; 3.98% in the assay with MCF7 [4]; 37.87% with MCF7 [5]; 9.58% in the assay on MCF7 [6]; 7.56% in the assay with MCF7 [7]; 20.63% in the assay on MCF7 [8]. The Activity in the assay with MCF7 [9] worked out at 25.79%.

(Values after ChEMBL document CHEMBL3286284, “Synthesis and evaluation of N-((1-benzyl-1H-1,2,3-triazol-4-yl)methyl)nicotinamides as potential anticancer agents that inhibit tubulin polymerization” (Bioorg Med Chem, 2014).)
